DNMT1 inh = human DNMT1 methyltransferase inhibitors, primary screen, biochemical, molecular beacon, fluorescence, HinP1I cleavage, uHTS; inhibition (reported as % activation of signal), % at 10 µM; hit rate 0.83% among 360,000; AID 588458, 2011; in the data active means inhibition above about 50%
HKDC1 inhibitor = HKDC1 hexokinase inhibitors, primary screen, biochemical, fluorescence, uHTS | recombinant HKDC1, G6PDH/diaphorase resazurin coupled fluorescence | hit rate 0.16% among 340,000 | inhibition, % at 20 µM | Q2TB90;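 active means inhibition above about 35% when tested at 20 µM, limit read from the data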;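 further: plate controls were DMSO wells with enzyme for no effect and DMSO wells lacking enzyme for full effect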
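test system = in-house recombinant HK5 (HKDC1) enzyme | amount = HKDC1 at 5 µg/mL | control set = DMSO-enzyme wells negative, buffer-substituted wells positive | compound = one dose of 20 µM, 1% DMSO | schedule = reaction time 90 min, room temperature, protected from light | technique = resorufin fluorescence at 613 nm | reagent = glucose with 1 mM ATP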
STEP inh = STEP phosphatase inhibitors, primary screen, biochemical, fluorescence intensity, uHTS. Tyrosine-protein phosphatase non-receptor type 5 (Homo sapiens), P54829. inhibition, % at 20 µM. AID 588621, 2011. recombinant STEP, OMFP fluorogenic substrate. hit rate 0.25% among 360,000;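 active means inhibition at 20 µM, scaled per plate between control wells, above about 37%, limit read from the data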;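 further: 0% = DMSO with enzyme and substrate and 100% = substrate only without enzyme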
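System: STEP phosphatase, cell-free reaction; Buffer or medium: Bis-Tris pH 6.0 buffer with DTT, detergent; Incubation: 20 min at room temperature, dark; Measured by: fluorescence, 480/540 nm.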
Scp-1 inhibitor = Scp-1 phosphatase inhibitors, primary screen, biochemical, colorimetric, uHTS. Carboxy-terminal domain RNA polymerase II polypeptide A small phosphatase 1 (Homo …. Recombinant Scp1, phosphopeptide, malachite green phosphate absorbance. inhibition, % at 20 µM. hit rate 0.88% among 340,000. AID 493091, 2011;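 active means inhibition above about 50% at 20 µM, limit read from the data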;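 further: plate controls were DMSO wells with enzyme for no effect and wells lacking enzyme for full effect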
Target sequence (Q9GZU7 76-261 limits assumed): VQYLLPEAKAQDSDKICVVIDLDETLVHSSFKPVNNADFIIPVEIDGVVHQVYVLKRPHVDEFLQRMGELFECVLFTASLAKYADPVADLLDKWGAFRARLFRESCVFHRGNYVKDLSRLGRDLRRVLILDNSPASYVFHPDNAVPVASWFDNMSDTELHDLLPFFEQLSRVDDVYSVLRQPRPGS
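Incubation: 45 min enzyme reaction at room temperature / System: truncated SCP-1 phosphatase (76-261aa) / Reagent: Phospho 17-mer peptide substrate / Buffer or medium: Acidic Tris acetate buffer with magnesium and detergent / Signal: absorbance at 630 nm / Doses: one concentration, 20 µM, with 1.0% DMSO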
SUMO1 PPI mod = modulators of SUMO1 protein-protein interactions, primary screen, biochemical, uHTS. Small ubiquitin-related modifier 1 (Homo sapiens), P63165. hit rate 0.33% among 360,000. inhibition, % at 20 µM. SUMO1 binding to a labelled peptide, TR-FRET, 1 h; in the data active means inhibition above about 37%
Target sequence (P63165 whole entry, looked up): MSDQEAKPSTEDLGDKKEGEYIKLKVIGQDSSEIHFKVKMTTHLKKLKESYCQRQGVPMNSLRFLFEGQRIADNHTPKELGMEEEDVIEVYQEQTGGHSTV
LMPTP inh = LMPTP phosphatase inhibitors, primary screen, biochemical, fluorescence intensity, uHTS. recombinant LMPTP-A, OMFP fluorogenic substrate. inhibition, % at 20 µM. hit rate 0.22% among 360,000. Low molecular weight phosphotyrosine protein phosphatase (Homo sapiens), P24666. AID 651560, 2012;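 active means compounds that cut the enzyme signal by at least half of the control window in the single-dose screen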;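 further: plate controls were DMSO wells with enzyme plus substrate for no effect and substrate without enzyme for full effect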
Target sequence (P24666 whole entry, looked up): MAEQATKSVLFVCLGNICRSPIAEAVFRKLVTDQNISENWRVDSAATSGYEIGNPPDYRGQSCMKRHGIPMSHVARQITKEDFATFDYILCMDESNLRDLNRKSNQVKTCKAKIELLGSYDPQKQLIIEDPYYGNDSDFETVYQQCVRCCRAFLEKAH
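Assay system: LMPTP-A, protein tyrosine phosphatase of low molecular weight / Medium: pH 6.0 Bis-Tris buffer with DTT and Triton X-100 / Schedule: 50 min enzyme reaction at room temperature, protected from light / Measured by: endpoint fluorescence intensity from OMFP dephosphorylation / Read-out basis: % inhibition relative to no-enzyme and uninhibited control wells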
Scp1 confirm = Scp-1 phosphatase inhibitors, retest, confirmation, biochemical, colorimetric, single concentration; inhibition, % at 20 µM; recombinant SCP-1 catalytic domain, phosphate release, malachite green absorbance; hit rate 61% among 2,500; AID 540281, 2011; shares compounds with Scp-1 inhibitor;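 further: plate controls were DMSO with enzyme for no effect and buffer wells lacking enzyme for full effect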
MG interference = colorimetric readout interference by compounds, confirmation, artefact control for Scp-1 inhibitor project, biochemical, single concentration; AID 540313, 2011; Colorimetric interference counterscreen, malachite green absorbance 630 nm; apparent inhibition (interference), % at 20 µM; shares compounds with Scp-1 inhibitor; 2,500 tested, under 10 active;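 further: compounds added after enzyme reaction finished so only phosphate colour detection is probed; plate controls were DMSO wells with completed Scp-1 reaction for no effect and substrate wells lacking enzyme for full effect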
Scp1 DSF = Scp-1 binding by thermal shift, confirmation, orthogonal assay for Scp-1 inhibitor project, biophysical, differential scanning fluorimetry; shares compounds with Scp-1 inhibitor; Recombinant SCP1, Sypro Orange thermal shift Tm; hit rate 25% among 1,500; thermal shift relative to vanadate control, % at 40 µM;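 active means substances whose mean melting-temperature shift, as a percentage of the reference inhibitor's shift, reaches about 5.3%, limit read from the data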;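 further: 0% = Tm of DMSO wells and 100% = Tm with sodium orthovanadate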
The depositor's hits bear a star; / = not tested or not shown. A selection: hits, their analogues and other compounds. The true share with any hit is near 1.8%.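 How the source made its calls, unless noted: active means inhibition of at least 30% at 20 µM; inactive means the rest.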

SMILES	DNMT1 inh	HKDC1 inhibitor	STEP inh	Scp-1 inhibitor	SUMO1 PPI mod	LMPTP inh	Scp1 confirm	MG interference	Scp1 DSF
O=C(O)c1ccccc1NS(=O)(=O)c1cccc(C(F)(F)F)c1	-0.5	11.6	0.1	0.6	0.9	-0.3	/	/	/
Cc1ccc(NC(=O)c2cccc(C(=O)Nc3ccc(C)cc3C(=O)O)c2)c(C(=O)O)c1	-0.2	23.9	6.1	56.9*	17.5	-1.6	54.4*	-10.9	1.3
CC[n+]1c(C)cc(C)n1-c1ccccc1	-39.8	-0.6	-0.4	95.2*	-1.6	0.3	91.7*	-8.7	-7.1
CCc1oc2ccccc2c1C(=O)CCN1CCCCC1	3.0	10.2	1.4	57.5*	-0.7	-0.6	13.9	-2.1	/
Cc1cccc(CN(Nc2ccccc2)c2ccccc2)n1	6.7	/	-1.8	/	1.9	-1.1	/	/	/
N#Cc1cccc(NC(=O)CSc2sc3c(O)cc(=O)[nH]c3c2C#N)c1	46.5	0.6	12.9	50.2*	23.8	69.6*	22.2	-4.3	/
Cc1ccc(-c2cc3nc(C)cc(N4CCN(C(=O)c5ccoc5)CC4)n3n2)cc1	-1.1	/	1.8	/	9.5	-0.2	/	/	/
COc1cc(C(=O)NC(=S)Nc2cccc(-c3cc4ccccc4oc3=O)c2)cc(OC)c1OC	-7.8	-2.7	0.0	0.8	-23.5	-0.2	/	/	/
Cc1cccc(C(=O)Oc2ccc(/C=N/NC(=O)Cc3ccc([N+](=O)[O-])cc3)cc2)c1	13.6	-10.1	-0.9	52.2*	-0.1	0.3	35.7*	-17.0	3.6
O=C(CCNC(=O)c1ccc([N+](=O)[O-])cc1)NNC(=O)c1ccncc1	1.0	-6.0	-0.9	50.3*	-28.1	-2.0	6.4	-3.8	/
Cc1oc2c(C)c3oc(=O)c(CC(=O)N[C@@H](CCCNC(N)=O)C(=O)O)c(C)c3cc2c1C	33.4	1.3	24.7	51.6*	30.0	3.3	43.4*	-6.5	-6.8
N#Cc1c(SCC(=O)Nc2cccc(F)c2)sc2c(O)cc(=O)[nH]c12	28.5	-1.4	11.9	57.5*	7.1	25.9	59.6*	-10.4	7.7*
CC(C)(C)OC(=O)CNC(=O)c1[nH]cnc1C(=O)Nc1ccc(CNC(=O)OC(C)(C)C)cc1	-9.4	1.1	-2.8	-2.3	-4.2	1.6	/	/	/
CCCc1ccc(C(=O)NNC(=O)c2ccc(Cl)cc2)cc1	11.6	0.8	3.6	94.0*	3.0	24.7	74.0*	-14.5	-3.3
Cn1c(CNC(=O)c2ccc(F)cc2)cc2ccccc21	2.1	-3.3	-0.6	2.3	-0.6	-1.7	/	/	/
O=C1CCCN1CC(O)CS(=O)(=O)Cc1ccc(Cl)cc1 (stereo not drawn)	0.7	-5.8	-1.1	-7.0	2.3	-1.7	0.1	-3.0	/
CCCN(CC(=O)Nc1ccccc1C)C(=O)c1cccc(-n2cnnn2)c1	5.2	4.8	-2.5	-3.6	-1.8	-1.4	/	/	/
COC(=O)c1ccc(Cn2c(O)c(N=NC(N)=S)c3ccccc32)o1	39.9	6.1	2.3	60.0*	-25.5	3.4	-11.8	-20.5	/
COc1cccc(CC2(CO)CCN(CC3=CC[C@H]4C[C@@H]3C4(C)C)CC2)c1	4.8	1.9	-0.7	-5.5	-0.7	0.1	/	/	/
O=C(NCC1CCCO1)c1cc(-c2ccccc2F)no1 (stereo not drawn)	0.7	-4.6	-0.6	52.3*	0.1	-0.6	-15.1	-14.0	/
O=C(CSc1nc2[nH]ncc2c(=O)[nH]1)Nc1ccc(Cl)c(Cl)c1	0.1	0.4	-0.3	1.0	22.1	0.3	/	/	/
Cc1noc(C)c1S(=O)(=O)Nc1ccc2c(c1)C(=O)N([C@H](C)CO)C[C@H](C)[C@@H](CN(C)C(=O)NC1CCCCC1)O2	9.1	-1.8	-1.6	56.4*	6.7	-0.5	21.1	-5.7	/
COCCN1C(=O)/C(=C2/C(=O)N(CC(=O)Nc3ccccc3Cl)c3ccccc32)SC1=S	-2.4	0.4	7.8	-5.5	-7.2	5.5	/	/	/
NNc1nc(C(F)(F)F)nc2ccccc12	0.8	-9.2	0.4	-2.3	-1.0	-0.3	/	/	/
O=Cc1cc(CCC(=O)O)ccc1O	0.9	-5.2	-1.8	-5.6	5.8	0.1	/	/	/
SMILES	DNMT1 inh	HKDC1 inhibitor	STEP inh	Scp-1 inhibitor	SUMO1 PPI mod	LMPTP inh	Scp1 confirm	MG interference	Scp1 DSF
COc1ccc(C(=O)NCc2ccccc2CN2CCCC2)cc1S(=O)(=O)Nc1ccc(C)cc1	-7.4	1.4	0.1	-9.8	-15.8	0.0	/	/	/
CC(=O)c1nnn(-c2ccccc2C#N)c1C	0.7	-2.6	-3.1	65.3*	-3.1	-2.1	-1.9	-7.9	/
O=C(CSc1nc2ccccc2c(=O)n1Cc1ccco1)NCc1ccco1	32.3	-1.6	2.7	74.4*	11.3	0.9	74.2*	-3.2	-3.5
CC1CC(C)CN(C(=O)COC(=O)/C=C/c2ccco2)C1 (stereo not drawn)	34.5	-3.9	14.7	59.0*	-16.6	4.8	47.9*	-17.8	-20.5
CCN1C(=O)C(NC(C)=O)c2cc(Br)ccc21 (stereo not drawn)	0.0	-5.0	-5.1	-11.2	22.3	0.0	/	/	/
COc1ccc(OC)c(Cc2nnc(CCC(=O)NCc3nc4ccccc4s3)o2)c1	-3.1	2.4	1.0	62.6*	3.2	-0.1	-17.5	-12.8	/
CC(C)N(C)CCOC(=O)c1ccccc1Cl	4.9	-12.9	-4.3	-3.9	-3.5	-2.5	/	/	/
O=C(O)c1cc2cc(S(=O)(=O)O)ccc2cc1O	-0.1	-4.3	1.3	-4.7	-2.9	-4.3	/	/	/

Compound activity (PubChem BioAssay)
